Scp1 inh = Scp-1 phosphatase inhibitors, primary screen, biochemical, colorimetric, uHTS. inhibition, % at 20 µM. AID 493091, 2011. Recombinant Scp1, phosphopeptide, malachite green phosphate absorbance. 0.88% of 340,000 active;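 active means inhibition above about 50% at 20 µM, limit read from the data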;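 further: plate controls were DMSO wells with enzyme for no effect and wells lacking enzyme for full effect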
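Material: truncated SCP-1 phosphatase (76-261aa) / Buffer or medium: 50 mM Tris acetate pH 5.5, 0.005% Tween-20, 10 mM MgCl2 / Compound dosing: one concentration, 20 µM, with 1.0% DMSO / Incubation: 45 min room-temperature reaction, 5 min colour, 30 min stabiliser / Detection: colorimetric free-phosphate detection, absorbance 630 nm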
DNMT1 inh = human DNMT1 methyltransferase inhibitors, primary screen, biochemical, molecular beacon, fluorescence, HinP1I cleavage, uHTS | inhibition (reported as % activation of signal), % at 10 µM | 0.83% of 360,000 active | AID 588458, 2011 | DNA (cytosine-5)-methyltransferase 1 (Homo sapiens), P26358; in the data active means inhibition above about 50%
SUMO HTRF inh = inhibitors of in vitro SUMOylation cascade, primary screen, biochemical, HTRF, uHTS | inhibition, % at 35 µM | HTRF SUMOylation assay, SAE1/SAE2 + UBC9 | AID 2006, 2009 | SUMO-conjugating enzyme UBC9 (Homo sapiens), P63279 | 0.36% of 290,000 active; in the data active means inhibition above about 50%, passing the limit was not always enough
LMPTP block = LMPTP phosphatase inhibitors, primary screen, biochemical, fluorescence intensity, uHTS | Low molecular weight phosphotyrosine protein phosphatase (Homo sapiens), P24666 | recombinant LMPTP-A, OMFP fluorogenic substrate | inhibition, % at 20 µM | 0.22% of 360,000 active;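 active means compounds that cut the enzyme signal by at least half of the control window in the single-dose screen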;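 further: plate controls were DMSO wells with enzyme plus substrate for no effect and substrate without enzyme for full effect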
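Test system: LMPTP-A phosphatase enzyme; input: 0.625 nM LMPTP-A final; reagent: OMFP substrate, 400 µM final; compound dosing: 20 µM single dose, 3% DMSO; incubation: 50 min dark incubation at room temperature; measured by: endpoint fluorescence intensity from OMFP dephosphorylation; measure: % inhibition relative to no-enzyme and uninhibited control wells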
SUMO1-SIM PPI = modulators of SUMO1 protein-protein interactions, primary screen, biochemical, uHTS; Small ubiquitin-related modifier 1 (Homo sapiens), P63165; 0.33% of 360,000 active; inhibition, % at 20 µM; SUMO1 binding to a labelled peptide, TR-FRET, 1 h; in the data active means inhibition above about 37%
STEP block = STEP phosphatase inhibitors, primary screen, biochemical, fluorescence intensity, uHTS; Tyrosine-protein phosphatase non-receptor type 5 (Homo sapiens), P54829; recombinant STEP, OMFP fluorogenic substrate; 0.25% of 360,000 active; inhibition, % at 20 µM;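 active means inhibition at 20 µM, scaled per plate between control wells, above about 37%, limit read from the data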;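 further: 0% = DMSO with enzyme and substrate and 100% = substrate only without enzyme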
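Material: STEP (striatal-enriched tyrosine phosphatase) enzyme, cell-free; Compound dosing: 20 µM single dose in 1% DMSO; Technique: fluorescence read at 480 nm ex / 540 nm em; Times: reaction 20 min, ambient temperature; Medium: 50 mM Bis-Tris pH 6.0 with 2.5 mM DTT and 0.005% Tween 20; Also added: OMFP at 25 µM.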
DNMT1 confirm = DNMT1 methyltransferase inhibitor retest, confirmation, biochemical, molecular beacon, fluorescence, single concentration. shares compounds with DNMT1 inh. DNMT1 molecular beacon HinP1I cleavage. inhibition, % at 10 µM. 8% of 2,300 active. AID 602385, 2012;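 active means average inhibition of at least 30% in the single-concentration confirmation test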
Beacon interf = counter-screen for DNMT1 inhibitors: spectral interference; shares compounds with DNMT1 inh; DNMT1 molecular beacon spectral interference counterscreen, fluorescence 485/520; activation (fluorescence interference), % at 10 µM; 1% of 2,300 active;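 active means activation of at least 30% at 10 µM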;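 further: DNMT1 catalytic domain with a HinP1I cleavage step and a FAM/dabcyl DNA beacon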
An asterisk follows results filed as active; / = no result shown. The list is not random: actives were taken first. Their share in the collection is about 1.9%.

SMILES	Scp1 inh	DNMT1 inh	SUMO HTRF inh	LMPTP block	SUMO1-SIM PPI	STEP block	DNMT1 confirm	Beacon interf
O=C(COc1ccccc1)N1N=C(c2cccnc2)CC1(O)C(F)(F)F (stereo not drawn)	21	12	-6	0	-4	-4	/	/
CN1OC[C@@H]2CN(S(=O)(=O)c3cc(Cl)cc(Cl)c3)[C@H](c3ccc(-c4ccc(C#N)cc4)cc3)C[C@@H]21	/	-3	/	3	1	1	/	/
COc1ccc(S(=O)(=O)Nc2ccc(S(=O)(=O)Nc3cc(C)nc(C)n3)cc2)cc1OC	-8	76*	0	-2	11	-4	3	4
CC(=O)NC(CC(=O)OC(C)C(=O)Nc1ncc(Cl)cc1Cl)c1ccccc1 (stereo not drawn)	-1	1	17	0	3	-1	/	/
CC(C)NC(=O)c1nc2c(nnn2Cc2cccc(Cl)c2)c(=O)[nH]1	-2	2	-4	-1	5	0	/	/
C[C@@H]1CN([C@H](C)CO)C(=O)CCCn2cc(nn2)CO[C@H]1CN(C)C(=O)Nc1ccc(F)cc1	/	0	/	0	5	0	/	/
CC(C)(C)OC(=O)NCc1ccc(NC(=O)c2nc[nH]c2C(=O)NCCCNC(=O)c2[nH]cnc2C(=O)Nc2ccc(CNC(=O)OC(C)(C)C)cc2)cc1	1	60*	/	-4	2	-4	1	-2
CC(=O)Cc1nsc(NC(=O)c2ccc(-c3ccc(Cl)cc3Cl)o2)n1	-9	-6	-3	2	-8	-2	/	/
CCOc1ccc(S(=O)(=O)Nc2ccccc2SC)cc1	-4	-6	-12	2	1	2	/	/
Nc1nnc(SCC(=O)Nc2cccc(S(N)(=O)=O)c2)s1	5	92*	9	0	-2	2	3	4
Cc1nn(-c2ccccc2)c(N2CCCC2)c1/C=N/NC(=O)c1cccc(S(=O)(=O)Nc2ccc(Cl)cc2)c1	-17	-20	-22	3	12	0	/	/
Cc1ccc2nc(NC(=O)C3CCN(S(=O)(=O)c4cc([N+](=O)[O-])ccc4Cl)CC3)sc2c1	64*	60*	11	4	3	0	2	-3
CC(=O)Nc1ccc(SCC(=O)c2cc(C)ccc2C)cc1	-6	86*	-20	0	3	0	8	6
Cc1ccc2nc(Nc3ccc4[nH]c(=O)[nH]c4c3)c(-n3nc(C)cc3C)nc2c1	-1	51*	21	4	-4	1	3	2
O=C1c2cccc3c(O)ccc(c23)C(=O)N1Cc1ccco1	12	95*	42	-3	-104	-72	133*	116*
COc1ccccc1NC(=O)c1cc(N)cc(C(=O)Nc2ccccc2OC)c1	-8	-2	/	1	-1	2	/	/
Cc1ccc(-n2nc3c4c(cccc4c2=O)-c2ccccc2-3)cc1	-5	52*	18	4	-6	2	2	0
CC(C)(C)c1nnc(NC(=O)NS(=O)(=O)c2ccccc2)s1	5	-2	23	-1	1	-2	/	/
